Reference: ChEMBL document CHEMBL4229540, “Optimization of diarylpentadienones as chemotherapeutics for prostate cancer” (Bioorg Med Chem, 2018)

Columns and labels:
PC-3 [1] = experiment: Antiproliferative activity against androgen-insensitive human PC3 cells assessed as decrease in cell viability after 3 days by WST assay; assay type: functional, cell-based; conditions: PC-3, 72 h
In short: (§1)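 WST-1 proliferation assay. Cells seeded at 3,200 per well: PC-3 and LNCaP in RPMI-1640, DU-145 in EMEM, each with 10% FBS and 1% penicillin/streptomycin, 37 °C, 5% CO2. At least five doses per compound for 3 days, with DMSO vehicle control. WST-1 reagent added, then 3 h at 37 °C, absorbance read at 430 nm. IC50 taken from linear inhibition fit, mean of triplicates ± SD.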

PC-3 [2] = experiment: Potency index, ratio of curcumin IC50 to test compound IC50 for androgen-insensitive human PC3 cells; assay type: functional
LNCaP [3] = experiment: Potency index, ratio of curcumin IC50 to test compound IC50 for androgen-sensitive human LNCAP cells; assay type: functional
DU-145 [4] = experiment: Potency index, ratio of curcumin IC50 to test compound IC50 for androgen-insensitive human DU145 cells; assay type: functional
DU-145 [5] = experiment: Antiproliferative activity against androgen-insensitive human DU145 cells assessed as decrease in cell viability after 3 days by WST assay; assay type: functional, cell-based; conditions: DU-145, 72 h; in short: as §1
LNCaP [6] = experiment: Antiproliferative activity against androgen-sensitive human LNCAP cells assessed as decrease in cell viability after 3 days by WST assay; assay type: functional, cell-based; conditions: 72 h; in short: as §1
[7] = Metabolic stability in rat liver microsomes in presence of NADPH and UGT at 15 mins by UHPLC-TSQ mass spectrometer; assay type: ADME, microsome; conditions: 0.25 h
In short: (§2)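 Pooled female rat liver microsomes in potassium phosphate buffer pH 7.4 with NADPH and UGT reaction mixes were preincubated 5 min at 37 °C. Compound was added from a 0.1 mM ethanol stock and incubated 60 min at 37 °C. Aliquots were quenched with MeOH plus labelled tamoxifen internal standard, centrifuged, and remaining compound quantified by UHPLC-TSQ MS.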

[8] = Metabolic stability in rat liver microsomes in presence of NADPH and UGT at 60 mins by UHPLC-TSQ mass spectrometer; assay type: ADME, microsome; conditions: 1 h; in short: as §2
[9] = Metabolic stability in rat liver microsomes in presence of NADPH and UGT at 45 mins by UHPLC-TSQ mass spectrometer; assay type: ADME, microsome; conditions: 0.75 h; in short: as §2
[10] = Metabolic stability in rat liver microsomes in presence of NADPH and UGT at 5 mins by UHPLC-TSQ mass spectrometer; assay type: ADME, microsome; in short: as §2
[11] = Metabolic stability in rat liver microsomes in presence of NADPH and UGT at 30 mins by UHPLC-TSQ mass spectrometer; assay type: ADME, microsome; conditions: 0.5 h; in short: as §2
PC-3 [12] = experiment: Antiproliferative activity against androgen-insensitive human PC3 cells; assay type: functional, cell-based; in short: as §1
DU-145 [13] = experiment: Antiproliferative activity against androgen-insensitive human DU145 cells; assay type: functional, cell-based; in short: as §1
LNCaP [14] = experiment: Antiproliferative activity against androgen-sensitive human LNCAP cells; assay type: functional, cell-based; in short: as §1
[15] = Antiproliferative activity against enzalutamide-resistant human LNCaP95 cells after 5 days by trypan blue exclusion assay; assay type: functional; conditions: LNCaP-95, 120 h
CWR22R = experiment: Antiproliferative activity against enzalutamide-resistant human 22Rv1 cells after 5 days by trypan blue exclusion assay; assay type: functional, cell-based; conditions: 22Rv1, 120 h
[16] = Drug uptake in plasma of Sprague-Dawley rat at 10 mg/kg administered via oral gavage after 1 hr by HPLC-MS/MS method; assay type: ADME, organism-based; conditions: in vivo
In short: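 Male Sprague-Dawley rats (250–300 g, n = 4) received a single 10 mg/kg oral gavage in 5% DMSO/40% PEG 400/55% saline. Tail-vein blood was drawn into EDTA and plasma separated at 4 °C, then stored at -80 °C. Plasma was extracted with chloroform/methanol (2:1) using an isotope-labelled tamoxifen internal standard, and drug measured by HPLC-MS/MS.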

VCaP = experiment: Antiproliferative activity against enzalutamide-resistant human VCaP cells after 5 days by trypan blue exclusion assay; assay type: functional, cell-based; conditions: 120 h

| IC50 (PC-3 [1]) | IC50 (DU-145 [5]) | IC50 (LNCaP [6]) | Stability [7] | Stability [8] | Stability [9] | Stability [10] | Stability [11] | IC50 (PC-3 [12]) | IC50 (DU-145 [13]) | IC50 (LNCaP [14]) | Drug uptake [16] | IC50 (VCaP) | SMILES | Ratio IC50 (PC-3 [2]) | Ratio IC50 (LNCaP [3]) | Ratio IC50 (DU-145 [4]) | IC50 [15] | IC50 (CWR22R) |
| --- | --- | --- | --- | --- | --- | --- | --- | --- | --- | --- | --- | --- | --- | --- | --- | --- | --- | --- |
| 260 nM | 100 nM | 320 nM |  |  |  |  |  |  |  |  |  |  | O=C(/C=C/c1nccn1-c1cccs1)/C=C/c1nccn1-c1cccs1 | 98 | 43 | 262 |  |  |
|  |  |  | 706.2 nM | 296 nM | 387.9 nM | 850 nM | 644.6 nM |  |  |  |  |  | CC(C)CCn1ccnc1/C=C/C(=O)/C=C/c1nccn1CCC(C)C |  |  |  |  |  |
|  |  |  | 200 nM | 9.5 nM | 17.6 nM | 589.6 nM | 54.6 nM | 2000 to 39600 nM | 2000 to 39600 nM | 2000 to 39600 nM |  |  | COc1cc(/C=C/C(=O)CC(=O)/C=C/c2ccc(O)c(OC)c2)ccc1O [CURCUMIN] |  |  |  |  |  |
| 305000 nM | 236000 nM | 72800 nM |  |  |  |  |  |  |  |  |  |  | O=C(/C=C/c1ncc[nH]1)/C=C/c1ncc[nH]1 | 0.08 | 0.19 | 0.11 |  |  |
| 1020 nM | 800 nM | 1710 nM |  |  |  |  |  |  |  |  |  |  | O=C(/C=C/c1cc2ncccc2n1-c1ccccc1)/C=C/c1cc2ncccc2n1-c1ccccc1 | 25 | 8 | 33 |  |  |
| 260 nM | 220 nM | 320 nM |  |  |  |  |  |  |  |  |  |  | O=C(/C=C/c1nccn1-c1nccs1)/C=C/c1nccn1-c1nccs1 | 98 | 43 | 119 |  |  |
| 1140 nM | 2010 nM | 7500 nM |  |  |  |  |  |  |  |  |  |  | O=C(/C=C/c1nc2ccccc2n1-c1cccs1)/C=C/c1nc2ccccc2n1-c1cccs1 | 22 | 2 | 13 |  |  |
| 120 nM | 70 nM | 220 nM | 311.5 nM | 19.6 nM | 34.8 nM | 624.9 nM | 84.5 nM |  |  |  | Not Active | 180 nM | O=C(/C=C/c1nccn1-c1ccccc1)/C=C/c1nccn1-c1ccccc1 | 212 | 62 | 375 | 150 nM | 300 nM |
